Assay results collected from several papers.
Compare with care: the assays were run in different laboratories.
PTGER4: Prostaglandin E2 receptor EP4 subtype (PTGER4, Homo sapiens, UniProt P35408)
CDK7 with cyclin H: Cyclin-dependent kinase 7, with cyclin H (CDK7, Homo sapiens, UniProt P50613)
HTR1B: 5-hydroxytryptamine receptor 1B (HTR1B, Homo sapiens, UniProt P28222)

With `CCN(c1cc(C#CCN2CCOCC2)cc(C(=O)NCc2c(C)cc(C)[nH]c2=O)c1C)[C@H]1CC[C@H](N(C)CCOC)CC1` the inhibition was 7% (Histone-lysine N-methyltransferase EHMT2 (EHMT2, Homo sapiens, UniProt Q96KQ7); enzyme activity; inhibitor; 1 µM).
For `CCN(Cc1ccccc1C(F)(F)F)C(=O)C1CCN(S(=O)(=O)c2ccc3[nH]ncc3c2)CC1`, the inhibition was 33% (PTGER4; ligand displacement; radioligand; 10 µM).
`COc1cc(NC(C)=O)c(Cl)cc1C(=O)Nc1nccs1` gave an inhibition of -1.3% (Calcitonin-gene-related peptide receptor, CALCRL/RAMP1 (Homo sapiens, UniProt O60894+Q16602); cell-free assay; 10 µM).
`CCN(CC)c1ccc(C2Nc3ccc(C(=O)c4ccccc4)cc3NC3=C2C(=O)CC(C)(C)C3)cc1` (centres unmarked) gave an inhibition of 7% (PTGER4; ligand displacement; radioligand; 10 µM).
`CC1=C(/C=C/C(C)=C/C=C/C(C)=C/C=C/C=C(C)/C=C/C=C(C)/C=C/C2=C(C)CCCC2(C)C)C(C)(C)CCC1` has an inhibition of 19.7% (CDK7 with cyclin H; enzyme activity; inhibitor; ADP detection; 10 µM).
`Ic1cccc2cnccc12` has an inhibition of -6% (PTGER4; ligand displacement; radioligand; 10 µM).
For `O=C(c1ccc(F)cc1)N(Cc1ccccc1)C1CCCCC1`, the inhibition was 6% (PTGER4; cell-free assay; 10 µM).
With `CC(/C=C/C=C(\C)C(=O)O[C@@H]1O[C@H](CO[C@@H]2O[C@H](CO)[C@@H](O)[C@H](O)[C@H]2O)[C@@H](O)[C@H](O)[C@H]1O)=C\C=C\C=C(C)\C=C\C=C(/C)C(=O)O[C@@H]1O[C@H](CO[C@@H]2O[C@H](CO)[C@@H](O)[C@H](O)[C@H]2O)[C@@H](O)[C@H](O)[C@H]1O` the inhibition was 22.8% (CDK7 with cyclin H; enzyme activity; inhibitor; ADP detection; 10 µM).
The inhibition of `O=C(CSc1nc2nccnc2c(=O)n1CCc1ccccc1)Nc1nccs1` is reported as 13% (Phosphatidylinositol 4-phosphate 5-kinase type-1 beta (PIP5K1B, Homo sapiens, UniProt O14986); enzyme activity; inhibitor; 10 µM).
`O=c1cc(-c2ccccc2)oc2c1ccc1ccccc12` has an inhibition of 29.9% (CDK7 with cyclin H; enzyme activity; inhibitor; ADP detection; 10 µM).
For `CN(C)C1CCN(CC#Cc2nn(C3CCCC3)c3nc(NCc4ccccc4)ncc23)C1` (centres unmarked), the inhibition was 2% (Mitogen-activated protein kinase 1 (MAPK1, Homo sapiens, UniProt P28482); enzyme activity; inhibitor; FRET; 0.1 µM).
With `C=C(C)[C@@H](CC=C(C)C)C[C@@]12C[C@@H](CC=C(C)C)C(C)(C)[C@@](CC=C(C)C)(C(=O)C(C(=O)c3ccc(O)c(O)c3)=C1O)C2=O` the inhibition was 25.8% (CDK7 with cyclin H; enzyme activity; inhibitor; ADP detection; 10 µM).
The inhibition of `N#Cc1cc(Cn2c(N3CCCC3)nc3ccccc32)ccc1F` is reported as -19.3% (HTR1B; ligand displacement; radioligand; 10 µM).
The inhibition of `Oc1cccc(Nc2nc(-c3ccc(F)cc3F)cs2)c1` is reported as -7.1% (HTR1B; ligand displacement; radioligand; 10 µM).
With `CC(CN(C)C)C(Oc1cccc2ccccc12)c1cccs1` (centres unmarked) the inhibition was < 70% (Sodium-dependent dopamine transporter (Slc6a3, Rattus norvegicus, UniProt P23977); ligand displacement; radioligand; 10 µM; cell membranes).
The inhibition of `CC(/C=C/C=C(\C)C(=O)O)=C\C=C\C=C(C)\C=C\C=C(/C)C(=O)O` is reported as 38.3% (CDK7 with cyclin H; enzyme activity; inhibitor; ADP detection; 10 µM).
The inhibition of `O=C(c1ccc(Cl)cc1)N(Cc1ccccc1)C1CCCCC1` is reported as -11.5% (HTR1B; ligand displacement; radioligand; 10 µM).
